This is an account of results in ChEMBL document CHEMBL1148117, “Synthesis and structure-activity relationship study of lamellarin derivatives” (J Nat Prod, 2002).

Molecules are shown by their SMILES. A value given as a limit tells only on which side of the number the result lay.

Data set [1] deals with HeLa. As to the kind of experiment: Cytotoxicity against human HeLa cells assessed as inhibition of colony formation after 5 to 8 days by colony assay. The class given is functional, cell-based. Summed up: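 HeLa cells were seeded at 100-150 cells per well and grown with a range of compound concentrations in MEM with 10% fetal calf serum for 5-8 days at 37 °C under 5% CO2/95% air. Colonies were stained with 1% methylene blue in 50% methanol and counted; a cluster of 40 or more cells counted as one colony.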

Data set [2] deals with Human immunodeficiency virus 1. As to the kind of experiment: Antiviral activity against HIV1 in cell cultures assessed as inhibition of viral replication. Type of data set: functional, organism-based.
Data set [3] relates to MDCK. As to the kind of experiment: Cytotoxicity against MDCK cells assessed as inhibition of colony formation after 5 to 8 days by colony assay. The class given is cell-based. The settings on record: Canis lupus familiaris. Summed up: (§1)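 Colony-formation assay: 100-150 cells per well grown with varying concentrations of compound for 5-8 days at 37 °C under 5% CO₂/95% air. Colonies were stained with 1% methylene blue in 50% methanol and counted, with clusters of 40 or more cells scored as colonies. IC50 was estimated from dose-response curves.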

The test system of data set [4] is Vero. In words: Cytotoxicity against african green monkey Vero cells assessed as inhibition of colony formation after 5 to 8 days by colony assay. The class given is cell-based. Particulars: Chlorocebus sabaeus. Summed up: as §1
The test system of data set [5] is XC. As to the kind of experiment: Cytotoxicity against rat XC cells assessed as inhibition of colony formation after 5 to 8 days by colony assay. The class given is functional, cell-based. Summed up: as §1
Data set [6] has as its system MDCK. As to the kind of experiment: Cytotoxicity against MDCK cells at 1 mM by MTT assay. Type of data set: cell-based, Canis lupus familiaris. The settings on record: dog, 1000 µM. On the technique in general: Formazan colour is commonly taken as a measure of viable cells.

As to `COc1cc(-c2c3c4ccccc4oc(=O)c3n3ccc4cc(O)c(OC)cc4c23)ccc1O`, in data set [1], the IC50 worked out at 4000 nM. The same measure, in the same setting: under `COc1ccc2oc(=O)c3c(c(-c4ccc(O)c(OC)c4)c4c5cc(OC)c(O)cc5ccn43)c2c1` stands 850 nM; under `COc1ccc(-c2c3c4cc5c(cc4oc(=O)c3n3ccc4cc(OC)c(OC)cc4c23)OCO5)cc1OC`, more than 100000 nM.

In the case of `COc1cc2c(cc1O)oc(=O)c1c2c(-c2ccc(OC)c(OC)c2)c2c3cc(OC)c(OC)cc3ccn21`, in data set [1], the IC50 came out at 2500 nM. Consider `O=c1oc2ccccc2c2c(-c3ccc(O)c(O)c3)c3c4cc(O)c(O)cc4ccn3c12`, for which the IC50 in data set [1] came to 1100 nM. In the case of `CC(=O)Oc1ccc(-c2c3c4cc(OC(C)=O)c(OC(C)=O)cc4oc(=O)c3n3ccc4cc(OC(C)=O)c(OC(C)=O)cc4c23)cc1OC(C)=O`, the IC50 in data set [1] was determined as 11000 nM.

Turning to `COc1cc(-c2c3c4ccc(O)cc4oc(=O)c3n3ccc4cc(O)c(OC)cc4c23)ccc1O`, the IC50 in data set [1] stood at 39.5 nM. In the case of `COc1cccc(-c2c3c4cc(OC)c(O)cc4oc(=O)c3n3ccc4cc(O)c(OC)cc4c23)c1`, in data set [1], the IC50 came to 70 nM. Take `COc1ccc(-c2c3c4cc(OC)c(OS(=O)(=O)O)cc4oc(=O)c3n3ccc4cc(OC)c(OC)cc4c23)cc1O`: in data set [2], the IC50 came to 8000 nM. For `COc1cc2c(cc1O)oc(=O)c1c2c(-c2ccc(O)cc2)c2c3cc(OC)c(O)cc3ccn21`, the IC50 in data set [1] stood at 38 nM. In the case of `COc1ccc(-c2c3c4ccccc4oc(=O)c3n3ccc4cc(OC)c(OC)cc4c23)cc1OC`, the IC50 in data set [3] came to 5600 nM; in data set [1] it was 5700 nM; in data set [4], 4700 nM; in data set [5] it was 5600 nM. On to `COc1cc(-c2c3c4cc(OC)c(O)cc4oc(=O)c3n3ccc4cc(O)c(OC)cc4c23)ccc1O` [LAMELLARIN D], for which the IC50 in data set [3] turned out to be 22.5 nM; in data set [1], 10.5 nM; in data set [4] it was 10.5 nM; in data set [5], 12.4 nM. The Activity result in data set [6] is “Non-toxic”. With `O=c1oc2cc(O)c(O)cc2c2c(-c3ccc(O)c(O)c3)c3c4cc(O)c(O)cc4ccn3c12` [LAMELLARIN H], in data set [1], the IC50 was more than 100000 nM.

`CO[C@@]12[C@H](COC(N)=O)C3=C(C(=O)C(C)=C(N)C3=O)N1C[C@@H]1N[C@@H]12` [MITOMYCIN]: the IC50 in data set [1] turned out to be 68 nM.

The term IC50 denotes the midpoint of a concentration-inhibition curve.
